Results reported in ChEMBL document CHEMBL1142894, “Preparation of 5-aryl-3-alkylthio-l,2,4-triazoles and corresponding sulfones with antiinflammatory-analgesic activity” (Bioorg Med Chem, 2007).
The source made the active and inactive calls. The rule behind the calls is not given here.

Assays:
Mus musculus [1] = experiment: Antiinflammatory activity against carrageenan-induced paw edema in Swiss albino mouse assessed as swelling thickness at 100 mg/kg, po after 90 mins; format: functional
In short: (§1)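 Oral dosing in 0.5% CMC; vehicle to controls. Then carrageenan (0.5 mg/25 ll, freshly suspended in 154 mM saline) injected into the right hind paw subplantar tissue; saline into the left paw. Right-left footpad thickness difference measured by dial gauge calliper every 90 min over 6 h. Inhibition % is relative to vehicle control. n = 6; mean ± SEM.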

Mus musculus [2] = experiment: Antiinflammatory activity against carrageenan-induced paw edema in Swiss albino mouse assessed as swelling thickness at 100 mg/kg, po after 180 mins; format: functional; in short: as §1
Mus musculus [3] = experiment: Antiinflammatory activity against carrageenan-induced paw edema in Swiss albino mouse assessed as swelling thickness at 100 mg/kg, po after 270 mins; format: functional; in short: as §1
Mus musculus [4] = experiment: Antiinflammatory activity against carrageenan-induced paw edema in Swiss albino mouse assessed as swelling thickness at 100 mg/kg, po after 360 mins; format: functional; in short: as §1
Mus musculus [5] = experiment: Inhibition of carrageenan-induced paw edema in Swiss albino mouse at 100 mg/kg, po after 90 mins relative to control; format: functional; conditions: 1.5 h; in short: as §1
Mus musculus [6] = experiment: Inhibition of carrageenan-induced paw edema in Swiss albino mouse at 100 mg/kg, po after 180 mins relative to control; format: functional; conditions: 3 h; in short: as §1
Mus musculus [7] = experiment: Inhibition of carrageenan-induced paw edema in Swiss albino mouse at 100 mg/kg, po after 270 mins relative to control; format: functional; conditions: 4.5 h; in short: as §1
Mus musculus [8] = experiment: Inhibition of carrageenan-induced paw edema in Swiss albino mouse at 100 mg/kg, po after 360 mins relative to control; format: functional; conditions: 6 h; in short: as §1
Mus musculus [9] = experiment: Analgesic activity against p-benzoquinone-induced abdominal constriction in Swiss albino mouse assessed as number of writhings at 25 mg/kg, po; format: functional, Abdomen
In short: (§2)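 Test samples given orally in 0.5% CMC; vehicle to controls. 60 min later, 2.5% (v/v) p-benzoquinone in distilled water, 0.1 ml/10 g, given i.p. Mice housed singly; writhes counted for 15 min starting 5 min after injection. Activity is % change from vehicle controls. n = 6; mean ± SEM.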

Mus musculus [10] = experiment: Analgesic activity against p-benzoquinone-induced abdominal constriction in Swiss albino mouse assessed as number of writhings at 50 mg/kg, po; format: functional, Abdomen; in short: as §2
Mus musculus [11] = experiment: Analgesic activity against p-benzoquinone-induced abdominal constriction in Swiss albino mouse assessed as number of writhings at 100 mg/kg, po; format: functional, Abdomen; in short: as §2
Mus musculus [12] = experiment: Analgesic activity against p-benzoquinone-induced abdominal constriction in Swiss albino mouse assessed as number of writhings at 200 mg/kg, po; format: functional, Abdomen; in short: as §2
Mus musculus [13] = experiment: Inhibition of p-benzoquinone-induced writhing in Swiss albino mouse at 25 mg/kg, po relative to control; format: functional
In short: (§3)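 Mice, n = 6 per group, dosed orally with a suspension in 0.5% sodium CMC. 60 min later, 0.1 ml/10 g of 2.5% […] p-benzoquinone in distilled water given ip. Abdominal writhes counted per animal for 15 min, starting 5 min after injection. Expressed as % change in mean writhing count versus vehicle controls.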

Mus musculus [14] = experiment: Inhibition of p-benzoquinone-induced writhing in Swiss albino mouse at 50 mg/kg, po relative to control; format: functional; in short: as §3
Mus musculus [15] = experiment: Inhibition of p-benzoquinone-induced writhing in Swiss albino mouse at 100 mg/kg, po relative to control; format: functional; in short: as §3
Mus musculus [16] = experiment: Inhibition of p-benzoquinone-induced writhing in Swiss albino mouse at 200 mg/kg, po relative to control; format: functional; in short: as §3
Mus musculus [17] = experiment: Gastric-ulcerogenic effect in Swiss albino mouse assessed as lesions at 25 mg/kg, po; format: functional, organism-based; set-up: dose 25 mg/kg
In short: (§4)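 Mice killed under deep ether anesthesia 3 h after the writhing test; the oral dose in 0.5% CMC was the one used in that test. Stomachs removed, opened along the great curvature and examined under a dissecting microscope for lesions or bleeding. Reported as ratio of ulceration; n = 6.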

Mus musculus [18] = experiment: Gastric-ulcerogenic effect in Swiss albino mouse assessed as lesions at 50 mg/kg, po; format: functional, organism-based; set-up: dose 50 mg/kg; in short: as §4
Mus musculus [19] = experiment: Gastric-ulcerogenic effect in Swiss albino mouse assessed as lesions at 100 mg/kg, po; format: functional, organism-based; set-up: dose 100 mg/kg; in short: as §4
Mus musculus [20] = experiment: Antiinflammatory activity against carrageenan-induced paw edema in Swiss albino mouse assessed as swelling thickness at 25 mg/kg, po after 90 mins; format: functional; in short: as §1
Mus musculus [21] = experiment: Antiinflammatory activity against carrageenan-induced paw edema in Swiss albino mouse assessed as swelling thickness at 25 mg/kg, po after 180 mins; format: functional; in short: as §1
Mus musculus [22] = experiment: Antiinflammatory activity against carrageenan-induced paw edema in Swiss albino mouse assessed as swelling thickness at 25 mg/kg, po after 270 mins; format: functional; in short: as §1
Mus musculus [23] = experiment: Antiinflammatory activity against carrageenan-induced paw edema in Swiss albino mouse assessed as swelling thickness at 25 mg/kg, po after 360 mins; format: functional; in short: as §1
Mus musculus [24] = experiment: Antiinflammatory activity against carrageenan-induced paw edema in Swiss albino mouse assessed as swelling thickness at 50 mg/kg, po after 180 mins; format: functional; in short: as §1
Mus musculus [25] = experiment: Antiinflammatory activity against carrageenan-induced paw edema in Swiss albino mouse assessed as swelling thickness at 50 mg/kg, po after 270 mins; format: functional; in short: as §1
Mus musculus [26] = experiment: Antiinflammatory activity against carrageenan-induced paw edema in Swiss albino mouse assessed as swelling thickness at 50 mg/kg, po after 360 mins; format: functional; in short: as §1
Mus musculus [27] = experiment: Antiinflammatory activity against carrageenan-induced paw edema in Swiss albino mouse assessed as swelling thickness at 200 mg/kg, po after 90 mins; format: functional; in short: as §1
Mus musculus [28] = experiment: Antiinflammatory activity against carrageenan-induced paw edema in Swiss albino mouse assessed as swelling thickness at 200 mg/kg, po after 180 mins; format: functional; in short: as §1
Mus musculus [29] = experiment: Antiinflammatory activity against carrageenan-induced paw edema in Swiss albino mouse assessed as swelling thickness at 200 mg/kg, po after 270 mins; format: functional; in short: as §1
Mus musculus [30] = experiment: Antiinflammatory activity against carrageenan-induced paw edema in Swiss albino mouse assessed as swelling thickness at 200 mg/kg, po after 360 mins; format: functional; in short: as §1
Mus musculus [31] = experiment: Inhibition of carrageenan-induced paw edema in Swiss albino mouse at 25 mg/kg, po after 90 mins relative to control; format: functional; conditions: 1.5 h; in short: as §1
Mus musculus [32] = experiment: Inhibition of carrageenan-induced paw edema in Swiss albino mouse at 25 mg/kg, po after 180 mins relative to control; format: functional; conditions: 3 h; in short: as §1
Mus musculus [33] = experiment: Inhibition of carrageenan-induced paw edema in Swiss albino mouse at 25 mg/kg, po after 270 mins relative to control; format: functional; conditions: 4.5 h; in short: as §1
Mus musculus [34] = experiment: Inhibition of carrageenan-induced paw edema in Swiss albino mouse at 25 mg/kg, po after 360 mins relative to control; format: functional; conditions: 6 h; in short: as §1
Mus musculus [35] = experiment: Inhibition of carrageenan-induced paw edema in Swiss albino mouse at 50 mg/kg, po after 90 mins relative to control; format: functional; conditions: 1.5 h
In short: (§5)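 Mice, n = 6 per group. Test agent given orally as a suspension in 0.5% sodium CMC in distilled water; controls received vehicle only. Afterwards, 0.5 mg/25 ll carrageenan in saline (154 mM NaCl) injected subplantar into the right hind paw, saline into the left. Right-minus-left footpad thickness measured by dial gauge caliper every 90 min for 6 h. Inhibition is relative to vehicle-control group means.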

Mus musculus [36] = experiment: Inhibition of carrageenan-induced paw edema in Swiss albino mouse at 50 mg/kg, po after 180 mins relative to control; format: functional; conditions: 3 h; in short: as §1
Mus musculus [37] = experiment: Inhibition of carrageenan-induced paw edema in Swiss albino mouse at 50 mg/kg, po after 270 mins relative to control; format: functional; conditions: 4.5 h; in short: as §5
Mus musculus [38] = experiment: Inhibition of carrageenan-induced paw edema in Swiss albino mouse at 50 mg/kg, po after 360 mins relative to control; format: functional; conditions: 6 h; in short: as §5
Mus musculus [39] = experiment: Inhibition of carrageenan-induced paw edema in Swiss albino mouse at 200 mg/kg, po after 90 mins relative to control; format: functional; conditions: 1.5 h; in short: as §1
Mus musculus [40] = experiment: Inhibition of carrageenan-induced paw edema in Swiss albino mouse at 200 mg/kg, po after 180 mins relative to control; format: functional; conditions: 3 h; in short: as §1
Mus musculus [41] = experiment: Inhibition of carrageenan-induced paw edema in Swiss albino mouse at 200 mg/kg, po after 270 mins relative to control; format: functional; conditions: 4.5 h; in short: as §1
Mus musculus [42] = experiment: Inhibition of carrageenan-induced paw edema in Swiss albino mouse at 200 mg/kg, po after 360 mins relative to control; format: functional; conditions: 6 h; in short: as §1
Mus musculus [43] = experiment: Acute toxicity in Swiss albino mouse assessed as lethal effect at 25 mg/kg/day, po after 72 hrs; format: organism-based; set-up: route oral; conditions: in vivo
In short: (§6)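 Oral single dose suspended in 0.5% carboxymethylcellulose, given after a 24 h fast; food and water returned 1 h after dosing. Vehicle-only controls. Mice observed at 1 h, then once daily for 72 h, for toxic signs and mortality.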

Mus musculus [44] = experiment: Acute toxicity in Swiss albino mouse assessed as lethal effect at 50 mg/kg/day, po after 72 hrs; format: organism-based; set-up: route oral; conditions: in vivo; in short: as §6
Mus musculus [45] = experiment: Acute toxicity in Swiss albino mouse assessed as lethal effect at 100 mg/kg/day, po after 72 hrs; format: organism-based; set-up: route oral; conditions: in vivo; in short: as §6
Mus musculus [46] = experiment: Acute toxicity in Swiss albino mouse assessed as lethal effect at 200 mg/kg/day, po after 72 hrs; format: organism-based; set-up: route oral; conditions: in vivo; in short: as §6
Mus musculus [47] = experiment: Antiinflammatory activity against carrageenan-induced paw edema in Swiss albino mouse assessed as swelling thickness at 50 mg/kg, po after 90 mins; format: functional; in short: as §1

CCS(=O)(=O)c1nc(-c2ccccc2)n[nH]1
Activity (Mus musculus [1]): 33.2 10^-2mm
Activity (Mus musculus [2]): 35.2 10^-2mm
Activity (Mus musculus [3]): 39.2 10^-2mm
Activity (Mus musculus [4]): 43.5 10^-2mm
inhibition in vivo at 100 mg/kg (Mus musculus [5]): 25.9%
inhibition in vivo at 100 mg/kg (Mus musculus [6]): 31.7%
inhibition in vivo at 100 mg/kg (Mus musculus [7]): 33.3%
inhibition in vivo at 100 mg/kg (Mus musculus [8]): 36.8%
Activity (Mus musculus [9]): 38.2
Activity (Mus musculus [10]): 26.7
Activity (Mus musculus [11]): 27.5
Activity (Mus musculus [12]): 48.5
inhibition in vivo at 25 mg/kg (Mus musculus [13]): 25.7%
inhibition in vivo at 50 mg/kg (Mus musculus [14]): 48.1%
inhibition in vivo at 100 mg/kg (Mus musculus [15]): 41.9%
inhibition in vivo at 200 mg/kg (Mus musculus [16]): 5.6%
Activity (Mus musculus [17]): Active
Activity (Mus musculus [18]): Active
Activity (Mus musculus [19]): Active
Activity (Mus musculus [20]): 48.6 10^-2mm
Activity (Mus musculus [21]): 54.9 10^-2mm
Activity (Mus musculus [22]): 58.1 10^-2mm
Activity (Mus musculus [23]): 62.4 10^-2mm
Activity (Mus musculus [24]): 41.3 10^-2mm
Activity (Mus musculus [25]): 44.6 10^-2mm
Activity (Mus musculus [26]): 44.2 10^-2mm
Activity (Mus musculus [27]): 47.9 10^-2mm
Activity (Mus musculus [28]): 52.3 10^-2mm
Activity (Mus musculus [29]): 57.6 10^-2mm
Activity (Mus musculus [30]): 65.2 10^-2mm
inhibition in vivo at 25 mg/kg (Mus musculus [31]): 8.6%
inhibition in vivo at 25 mg/kg (Mus musculus [32]): 7.7%
inhibition in vivo at 25 mg/kg (Mus musculus [33]): 10.3%
inhibition in vivo at 25 mg/kg (Mus musculus [34]): 13.3%
inhibition in vivo at 50 mg/kg (Mus musculus [35]): 26.3%
inhibition in vivo at 50 mg/kg (Mus musculus [36]): 30.5%
inhibition in vivo at 50 mg/kg (Mus musculus [37]): 31.2%
inhibition in vivo at 50 mg/kg (Mus musculus [38]): 38.6%
inhibition in vivo at 200 mg/kg (Mus musculus [39]): 9.9%
inhibition in vivo at 200 mg/kg (Mus musculus [40]): 11.9%
inhibition in vivo at 200 mg/kg (Mus musculus [41]): 11.1%
inhibition in vivo at 200 mg/kg (Mus musculus [42]): 9.4%
Activity (Mus musculus [43]): Non-toxic
Activity (Mus musculus [44]): Non-toxic
Activity (Mus musculus [45]): Non-toxic
Activity (Mus musculus [46]): Non-toxic
Activity (Mus musculus [47]): 39.2 10^-2mm
